Measurements reported in PMC3970594 (Memórias do Instituto Oswaldo Cruz, 2013).
Where two headings read alike, the source gives them in different places.

What was measured:
[1] = tested on: L. (L.) infantum chagasi amastigotes; test: Treatment of L.; type: in vivo, BALB/c mice; conditions: 50 mg Sb5+/kg/day i.p., four consecutive days
How it was run: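 Female BALB/c mice (20-24 g) were infected i.v. by the retro-bulbar route with 1-2 x 10⁷ hamster-spleen amastigotes/150 µL. From day 7, groups of 4 received 50 mg Sb⁵⁺/kg/day i.p. for four consecutive days; controls received PBS. Mice were euthanised two weeks post-infection and liver and spleen were weighed. Amastigotes per 400 nuclei on Giemsa imprints × organ weight (g) gave Leishman-Donovan units.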

[2] = ref Chakravarti & Sem Gupta 1950, cited from earlier work
[3] = tested on: L. (L.) infantum chagasi promastigotes; test: L.; type: cell-based, Leishmania (Leishmania) infantum chagasi; conditions: evaluation of the IC50
How it was run: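 Promastigotes (MHOM/BR/1972/LD; M-199 with 10% FBS, 0.25% haemin) were seeded at 1 × 10⁶ cells/well. Two-fold serial dilutions were applied for 24 h at 24 °C. MTT was added for 4 h at 24 °C, formazan was dissolved in 10% SDS for 18 h, and OD was read at 570 nm. Viability was normalised to untreated promastigotes (100%). IC50 came from a sigmoid dose-response fit, three experiments in duplicate.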

[4] = tested on: intracellular L. (L.) infantum chagasi amastigotes; test: Activity against intracellular amastigotes in infected peritoneal macrophages; type: cell-based, Leishmania (Leishmania) infantum chagasi; conditions: ratio of IC50 promastigotes to amastigotes
How it was run: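 For amastigotes, BALB/c peritoneal macrophages were plated on coverslips at 4 × 10⁵/well for 24 h. They were infected with hamster-spleen amastigotes at 10:1 for 24 h and washed. Compound was added for 5 days at 37 °C, 5% CO₂. Giemsa counts in 400 macrophages (untreated = 100%) gave a sigmoid-fit IC50, two experiments in duplicate.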

[5] = ref Rees et al. (1980), cited from earlier work

Row | Compound | parasite burden in the spleen, mean (SD) ([1]; untreated control 41.69 (8.60)) | parasite burden in the liver, mean (SD) ([1]; untreated control 3,331 (1,745)) | time to complete elimination after administration ([2]; healthy individuals, renal excretion) | antimony in the urine 36 h after drug administration ([2]; ill patients (VL), 36 h) | susceptibility of promastigotes [3] | fold more active against amastigotes than against promastigotes [4] | excreted in the urine ([5]; administered intravenously, after 6 h) | excreted in the urine ([5]; intramuscular injection, after 6-8 h)
1 | meglumine antimoniate [MA] | 32.17 (19.20) amastigotes per gram | 2,696 (1,472) amastigotes per gram | 24 h | traces of antimony were still observed in the urine | not susceptible | 680 fold |  | 
2 | O.O.O.O.O.O.O.O.O.O=C([O-])[C@@H]1[O][Sb](=[O])([O][Sb]2(=[O])[O][C@H]([C@H](O)CO)[C@H](O)[C@H](C(=O)[O-])[O]2)[O][C@H]([C@H](O)CO)[C@@H]1O.[Na+].[Na+].[Na+] (some centres unmarked) [sodium stibogluconate] |  |  |  |  |  |  | 96% | 80-91%
